Source: PubChem BioAssay
Unmarked numbers belong to inactive results. Records with an inconclusive call do not appear. Activity calls are given as the source filed them.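 The calls were made as follows, unless noted: active = cell viability at or below a set limit in both duplicate runs, the limit being the all-compound median minus 4 SD (cut at about 23% in these data, passing the limit was not always enough); inconclusive = no clear call, values can overlap the other calls; inactive = the rest.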

How the values were obtained:
[1] = S. cerevisiae growth inhibition in permissive medium (OD615), pilot counter-assay for S. cerevisiae lifespan shortening project, permissive growth control (AID 705;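 active = growth inhibition above 25% in both replicates, a cutoff set 3 SD above the mean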); details: OD615, 24 h, at 10 µM, stronger effect = higher value
How it was run: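 System: S. cerevisiae with engineered DeaD lifespan system. Medium: SC raffinose/galactose permissive medium. Doses: single compound dose of 10 µM, 0.25% DMSO final. Schedule: 24 h exposure, 30 °C. Measured by: OD615 turbidity read. Read-out: growth inhibition.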

[2] = S. cerevisiae growth inhibition in restrictive medium, OD615, pilot screen, restrictive growth control, yeast lifespan reduction project (AID 706;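 active = growth inhibition above a set limit, 3 SD over mean compound inhibition, in both replicates, cut at about 43% in these data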;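 also: modified DeaD lifespan yeast strain shifted to restrictive glucose medium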); details: OD615, 48 h, at 10 µM, stronger effect = higher value
How it was run: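 Assay system – genetically modified Saccharomyces cerevisiae, DeaD replicative lifespan assay strain · Medium – CSMM-D glucose medium · Doses – 10 µM compound, 0.25% DMSO · Times – 4 h pre-incubation, 48 h exposure at 30 °C · Signal – optical density at 615 nm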

[3] = doxorubicin toxicity protection in MRP-1 cells – H69AR cells, CellTiter-Glo, duplicate, MRP-1 activator project, pilot screen (AID 807;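 active = viability increase at or above a cutoff of the median across tested compounds plus 3 SD, cut at about 8.5% in these data, passing the limit was not always enough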;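 also: compound pretreatment 18-22 h then 72 h combined with doxorubicin; 0% = doxorubicin alone and 100% = vehicle without doxorubicin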); details: H69AR viability with doxorubicin, CellTiter-Glo luminescence; at 10 µM; stronger effect = higher value
[4] = viability of HCT116 without oncogenic beta-catenin – human colon tumor cells, pilot screen (AID 823); details: HCT116 beta-catenin knockout viability, CellTiter-Glo, 60 h; at 10 µM; stronger effect = lower value;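 also: 0% = wells killed by 20 µM Hyamine and 100% = untreated DMSO cell wells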
[5] = viability of PTEN-null HCT116 cells – cell-based, HCT116 clonal line, CellTiter-Glo, pilot screen (AID 824;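 active = viability at or below 27.92% in each of two runs, the all-compound median minus 4 SD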;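 also: 0% = 20 µM Hyamine control and 100% = vehicle cell control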); details: HCT116 PTEN-deleted viability, 60 h, at 10 µM, stronger effect = lower value
[6] = RAM pathway blockade in budding yeast – dse1pr::URA3 reporter, 5-FOA selection, pilot screen (AID 869;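 active = inhibition over a set limit, the all-compound mean plus 3 SD, in both replicate runs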;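 also: 0% = DMSO wells with no growth and 100% = 10 µM 1-NA-PP1 with full growth; RAM network block rescues cells from 5-FOA so hits raise OD615 growth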); details: S. cerevisiae dse1pr::URA3 5-FOA growth, OD615, 2 d; at 10 µM; stronger effect = higher value; strain carries analog-sensitive mutant Cbk1 kinase
[7] = RAM signaling pathway blockade in yeast – S. cerevisiae, Pdr1DBD-CYC8 efflux-inhibited sensitized strain, primary screen (AID 1298;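 active = RAM network inhibition above 8.4% in each of two replicates, 3 SD over the compound average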;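 also: 0% = DMSO untreated cells without growth and 100% = 10 µM 1-NA-PP1 full growth; higher means more yeast growth rescued from 5-FOA killing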); details: S. cerevisiae cbk1-as DSE1-URA3 strain, 5-FOA growth OD615, 2 d; at 50 µM; stronger effect = higher value

Row | Structure (SMILES) | growth inhibition [1] [%] | growth inhibition [2] [%] | viability increase [3] [%] | viability [4] | viability [5] | inhibition [6] [%] | RAM network inhibition [7] [%]
1 | COCCNC(=O)CS(=O)Cc1nc(-c2ccc(OC)cc2)oc1C (configuration not stated) | -9.42 | -4.61 | 0.42 | 103% | 95.2% | 1.11 | 0.85
2 | CCOC(=O)C1=C(C)S/C(=C\N(C)C)C1=O | -8.63 | -1.29 | -0.78 | 98.6% | 90.3% | -0.055 | -2.3
3 | CC(c1ccccc1)N1CC(C(=O)N2CCN(c3ccccc3)CC2)CC1=O (configuration not stated) | 0.43 | 1.48 | -1.1 | 104% | 101% | 0.54 | 4.4
4 | COc1ccc(C(=O)NCC23C=CC(O2)C2C(=O)N(Cc4ccccc4)C(=O)C23)cc1 (configuration not stated) | -5.3 | 13.4 | -0.77 | 85.1% | 88.8% | 2.19 | 3.67
5 | Nc1c(C(=O)NCc2cccnc2)sc(=S)n1-c1ccccc1 | 11.3 | 25.7 | -1.61 | 90.3% | 83.6% | 2.5 | 2.58
6 | O=C(Cn1cc2c(n1)CCCCC2)NCc1ccccn1 | -5.75 | -16.1 | -2.27 | 95.6% | 90.8% | 3.27 | 4.15
7 | O=C(NCc1ccc2c(c1)OCO2)C1CCC(CNc2c(N3CCCC3)c(=O)c2=O)CC1 (configuration not stated) | -5.55 | -7.12 | -1.29 | 104% | 102% | 3.97 | 1.53
8 | Cc1ccccc1NC(=O)c1cnn(-c2ccccc2)c1NC(=O)c1ccco1 | -12.6 | -3.13 | -0.49 | 103% | 98.2% | 0.855 | 1.65
9 | O=c1c2cnn(-c3ccccc3)c2ncn1Cc1ccccc1F | -1.06 | 9.05 | -0.65 | 93% | 88.6% | -0.06 | 4.95
10 | CC(C)=C1C2C=CC1C(C(=O)Nc1cc(C)ccc1C)C2C(=O)O (configuration not stated) | -14.6 | -12.2 | -4.28 | 87.4% | 85.8% | 1.78 | 6.92
11 | CC(=O)Nc1ccc(S(=O)(=O)N2CCN(c3cccc(C)c3C)CC2)cc1 | -2.38 | -3.89 | -6.76 | 35.8% | 34.5% | 0.185 | 0.9
12 | O=C(NCCC1=CCCCC1)C1CCCN(S(=O)(=O)c2cccc3cccnc23)C1 (configuration not stated) | -14.8 | -12.7 | -1.42 | 89% | 80.6% | 2.14 | 5.84
13 | O=C1CN(C(=O)c2ccc(Br)o2)C(c2ccccc2)c2cc(Br)ccc2N1 (configuration not stated) | -9.54 | -12.8 | -8.1 | 58.3% | 55.6% | 4.09 | 6.05
14 | CCN(C(=O)CSc1nnnn1-c1cc(C)ccc1OC)C1CCS(=O)(=O)C1 (configuration not stated) | -6.25 | 4.34 | -1.65 | 99% | 94.6% | 1.56 | -1.67
15 | Cc1ccc(CN2C(=O)/C(=C3\SC(N4CCOCC4)=NC3=O)c3cc(Br)ccc32)cc1 | -10.5 | -12.1 | -1.85 | 76.7% | 79.7% | 0.615 | 9.54
16 | CCOC(=O)C1CCN(C(=O)c2oc3ccc(S(=O)(=O)N4CCCCCC4)cc3c2C)CC1 | 0.58 | -20.9 | -3.23 | 72.8% | 78.9% | 1.73 | 0.3
17 | CC1CCCCC1NC(=O)c1ccc(CNc2c(N3CCCC3)c(=O)c2=O)cc1 (configuration not stated) | -2.63 | 8.32 | -0.12 | 96.7% | 90.8% | 1.01 | 0.72
18 | CC(=O)NCCc1nc2ccccc2n1Cc1ccccc1 | 1.21 | -2.44 | -2 | 106% | 98.8% | 1.33 | 3.58

Row | Structure (SMILES) | growth inhibition [1] [%] | growth inhibition [2] [%] | viability increase [3] [%] | viability [4] | viability [5] | inhibition [6] [%] | RAM network inhibition [7] [%]
19 | Cn1c(C(=O)NCc2cccs2)cc2c(=O)n(C)c3ccccc3c21 | -0.025 | -1.79 | -3.65 | 98.9% | 98.1% | 2.62 | 1.75
20 | COc1ccc(OC)c(N(CC(=O)NCCSc2ccccc2)S(C)(=O)=O)c1 | -4.86 | -9.71 | -3.1 | 96.9% | 95.5% | 0.23 | 4.35
21 | CC(=O)N1CCC(C(=O)Nc2ccccc2)(N(Cc2ccccc2)C(=O)c2cccnc2)CC1 | -2.38 | 4.33 | -0.15 | 95.7% | 86.7% | 1.47 | -1.39
22 | COc1ccc(C2C(C#N)=C(N)Oc3n[nH]c(C)c32)cc1Cn1nnc2ccccc21 (configuration not stated) | 2.33 | -0.6 | -5.95 | 75.7% | 77.9% | 1.26 | 7.2
23 | COCCOC(=O)c1c(C)oc2ccc(OCC=C(C)C)cc12 | -0.275 | -6.21 | 3.27 | 97.8% | 95% | 0.175 | 4.81
24 | O=C(Cn1cnc2c(cnn2-c2ccccc2)c1=O)NC1CCCC1 | 3.55 | -3.13 | 1.03 | 99.2% | 95.8% | 1.77 | 2.38
25 | O=C1CC(c2ccco2)CC(O)=C1C=NCC1CCNCC1 (configuration not stated) | -17.1 | -5.49 | 1.85 | 102% | 101% | 0.37 | 3.8
26 | C=Cn1ccnc1P(=S)(c1ccc2c(c1)c1ccccc1n2CC)c1nccn1C=C | -10.3 | -21.9 | -6.67 | 16.2% (active) | 13.8% (active) | 3.5 | 6.54
27 | O=C(Nc1ccc(Cl)cc1)C1CC2CCCC(C1)C2=O (configuration not stated) | -7.49 | -3.51 | 0.77 | 97.2% | 99.2% | 0.77 | 4.61
28 | Cc1cc(NC(=O)C2CC(c3ccc(F)cc3)=NO2)no1 (configuration not stated) | -0.42 | -0.655 | -0.18 | 101% | 109% | -0.08 | 4.62
29 | COc1ccc(NC(=O)C(c2ccccc2)N(C)C(=O)c2cnccn2)cc1 (configuration not stated) | -4.62 | -12.6 | -1.52 | 99.2% | 90.8% | 0.88 | 0.05
30 | Cc1oc(-c2cccs2)nc1CS(=O)CC(=O)NCCCN1CC(C)CC(C)C1 (configuration not stated) | -8.47 | -12.7 | -1.75 | 93.9% | 92.4% | 2.27 | 3.39
31 | Cc1[nH]c2ccc(-c3n[nH]c(=S)n3C)cc2c1C | -4.45 | -17.6 | 0.84 | 98.9% | 93.3% | 1.31 | 0.57
32 | COCCCNC(=O)CS(=O)Cc1nc(-c2ccccc2C)oc1C (configuration not stated) | -4.76 | 18 | -1.44 | 97.9% | 102% | 0.445 | 6.27
33 | O=C(O)CSc1cccc2cccc(C(=O)O)c12 | -0.49 | 4.41 | -2.27 | 105% | 101% | 1.54 | 1.15
34 | O=C(Nc1ccccc1C1CC1)c1cccs1 | -10.4 | -19.7 | 1.09 | 95% | 96.9% | 1.16 | 0.36
35 | CC1CCCC(C)N1C(=O)Cn1c(=O)sc2ccccc21 (configuration not stated) | -4.41 | 8.62 | -3.08 | 97.8% | 90.6% | 0.87 | 4.18
36 | Cc1ccc(-c2nc(CS(=O)(=O)CC(=O)N3CC(C)CC(C)C3)c(C)o2)cc1 (configuration not stated) | 0.15 | 4.4 | -2.57 | 58% | 72.8% | 1.93 | 3.8
